Assay: Toxicity liver stage against HepG2, at 10uM
Type: cell-based
Set-up: test concentration 10 uM, cell line HepG2-A16-CD81EGFP
Details: human, HepG2-A16-CD81EGFP cells; read-out: INHIBITION
How it was run: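 Uninfected HepG2-A16-CD81EGFP cells, 3 × 10^3 per well, 1536-well, plated on prespotted compound at 10 μM final, parasite-free screening media added to match infected plates; puromycin 10 μM positive, DMSO 0.5% negative; run in parallel with 48 h PbLuc assay at 37 °C, 5% CO2; viability by CellTiter-Glo luminescence, normalized to controls.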

| SMILES | cytotoxicity at 10 µM [%] |
| --- | --- |
| COCCN1C[C@H]2CN(C(=O)NCc3ccccc3)CCN2C1=O | 2.08 |
| COCc1cc(C[C@@H]2CC[C@H](O)[C@@H](CNCC(C)C)O2)no1 | 0.847 |
| CC(C)(C)n1ncc2c1NC(=O)CSC2c1ccsc1 (stereo unspecified) | -2.34 |
| Cc1nn(C)cc1-c1nn2c(C(F)(F)F)nnc2s1 | 2.48 |
| COCCNC(=O)NCCn1nc(C(F)(F)F)n(C)c1=O | -2.06 |
| CC(C)N1CCc2[nH]nc(C(=O)N3CCCC3C)c2C1 (stereo unspecified) | -6.25 |
| Cc1cnc(CNC(=O)C[C@@H]2COC[C@H]3CN(C4CCC4)C[C@@H]23)cn1 | -10.6 |
| CNC(=O)[C@@]12CCC3(CCNCC3)[C@@H]1CN(S(C)(=O)=O)C2 | -2.86 |
| CO[C@@H]1CC[C@H]2[C@H]1OCCN2S(=O)(=O)C1CC1 | 2.6 |
| CCc1ccc(NC(=O)N2C[C@H]3CC[C@@]4(N=C(C)N(C)C4=O)[C@H]3C2)cc1 | 11 |
| COCC1CN(C(=O)c2cccn2C)Cc2cnn(C)c21 (stereo unspecified) | 7.43 |
| COc1cc(C(=O)NCC2CCCO2)nc2c(C)cc(F)cc12 (stereo unspecified) | 1.79 |
| COC(=O)c1sccc1S(=O)(=O)NCC1(O)CCOc2ccccc21 (stereo unspecified) | -10.9 |
| CC(=O)N1CCn2c(COCc3csc(C)n3)cnc2C1C (stereo unspecified) | -12.5 |
| CN(C)[C@@H]1CCN(c2ncccn2)[C@H]1Cc1ccccc1 | -9.29 |
| Cn1cc(Br)c(C(=O)NCCn2cc(Br)cn2)n1 | -13.3 |
| COC(=O)c1c(Cl)c(C)nc2onc(C)c12 | -0.895 |
| O=C(O)c1cnc(N2CCCC2)nc1COc1ccccc1 | 0.924 |
| COc1ccc(CNC(=O)c2nn(C)c3c2CS(=O)(=O)CC3)cc1OC | 8.09 |
| CC(=O)N1CCOC(c2c(C(=O)NCCN(C)C)sc3ccccc23)C1 (stereo unspecified) | -1.19 |
| CN(CCOc1ccc(F)cc1)S(=O)(=O)N1CCOCC1 | 7.71 |
| c1cnc(NCCCOC2CCOCC2)nc1 | -2.96 |
| COCC(=O)Nc1nnc2n(Cc3cccc(OC)c3)[nH]c(C)c1-2 | -11.7 |

| SMILES | cytotoxicity at 10 µM [%] |
| --- | --- |
| CCC(C)NC(=O)CS(=O)(=O)Cc1ccccc1Cl (stereo unspecified) | 3.79 |
| CN(C)C(=O)CCCn1ccc(NCc2ccc(C#N)cc2)n1 | 1.92 |
| CCCOc1cc(CNC(=O)Nc2ccc(C)cc2)ccn1 | 2.99 |
| NC(=O)CN1CCc2c(Br)ccc(F)c2C1 | 0.892 |
| CC(C)Oc1cccc(CN(C)C(=O)Nc2cccn(C)c2=O)c1 | -6.13 |
| CN(C(=O)c1ccc(NC(=O)c2cc[nH]n2)cc1)C1CCCCC1 | -2.98 |
| CN(C)c1ccc(C(=O)Nc2ccn(CC(N)=O)n2)cn1 | -5.75 |
| O=C(CNC(=O)c1ccccc1I)NCc1ccccc1F | 1.16 |
| O=c1[nH]nc(SCC2CCCO2)n1C1CC1 (stereo unspecified) | 0.0288 |
| Cc1cc(N2CCc3c(ncn3C)C2)nc(N)n1 | -7.93 |
| Cc1cnc(CN2CCN(C(C)c3nc(C)no3)CC2)cn1 (stereo unspecified) | 1.81 |
| O=C(NCC(c1cccs1)N1CCOCC1)c1ccc(F)cc1Cl (stereo unspecified) | -2.27 |
| Cc1cc(C)n(CC2CN(CC(=O)Nc3cccnc3)CCO2)n1 (stereo unspecified) | -3.1 |
| Cc1cccc(S(=O)(=O)N2CSCC2C(=O)NCC2CC2)c1 (stereo unspecified) | -6.14 |
| CCOc1ccc(CC(=O)Nc2cnccc2SCCCO)cc1 | 7.94 |
| Cc1cccc(-c2noc(CN3CCn4c(nnc4C4CC4)C3)n2)c1 | -9.03 |
| COc1ccc2c(c1)C(=O)N(C)C1(CCN(CC=C(C)C)CC1)N2 | 3.31 |
| N#Cc1cccnc1NCc1ccc(S(=O)(=O)NC2CC2)cc1 | 6.25 |
| Cc1n[nH]c(C)c1NC(=O)c1cccc(OCC(F)(F)F)n1 | -6.83 |
| O=C(CNc1cc(F)ccc1OC(F)F)NCC(F)(F)F | -2.79 |
| CC(CNC(=O)c1c[nH]nn1)Oc1cccc(Br)c1 (stereo unspecified) | -10.3 |
| CC(C)CN1C(=O)C2(CCCC2)NC12CCSCC2 | -135 |
| O=C(c1ccc[nH]1)N(Cc1ccc(O)cc1)CC1CC1 | 8.43 |

| SMILES | cytotoxicity at 10 µM [%] |
| --- | --- |
| COCCCNC(=O)Cn1nnc(-c2cc3ccccc3o2)n1 | 6.43 |
| COc1ccc(S(=O)(=O)C(C)C(=O)NCCOc2cccc(C)c2)cc1 (stereo unspecified) | -2.24 |
| Cc1c(NC(=O)NC2CCCC2)cccc1C(=O)N1CCSCC1 | 11.8 |
| CCc1nnsc1C(=O)N1CCN(CC(O)C(C)(C)C)CC1 (stereo unspecified) | 0.542 |
| O=C(O)c1csc(S(=O)(=O)N2CCCc3cc(OC(F)F)ccc32)c1 | -9.69 |
| CCOc1ccc(C(F)(F)F)cc1NC(=O)NCc1noc(C)n1 | -5.1 |
| COCCN1CCN(c2ccc(CN(C)C)cn2)CC1 | -7.41 |
| O=C(c1ccccc1O)N1CCN(C(=O)C2CCC2)CC1 | 2.42 |
| c1ccc(CN2CCCC2)c(CNc2cncc3nnnn23)c1 | 0.351 |
| CC(=O)Nc1ccc(C(=O)N2CCSCC2c2ccc(C)o2)cc1 (stereo unspecified) | 11.4 |
| CCCNC(=O)C1CCCN(Cc2ccc(-n3cncn3)c(C)c2)C1 (stereo unspecified) | 8.28 |
| OC(CN1CCOCC1)c1cc(Cl)ccc1Cl (stereo unspecified) | -1.57 |
| COC(C)(C)CC(C)NC(=O)Nc1ccccn1 (stereo unspecified) | 8.19 |
| CC1CCCN1C1CCN(C(=O)c2cccc(-c3ccoc3)c2)CC1 (stereo unspecified) | -9.63 |
| CC(=O)N(C)c1nc(CN2CCOC(Cn3cccn3)C2)cs1 (stereo unspecified) | -12.8 |
| CCc1nc2n(n1)CC(NCc1nc(C)ccc1O)CC2 (stereo unspecified) | -9.96 |
| CS(=O)(=O)Cc1cccc(C(=O)NCC2Cc3ccccc3O2)c1 (stereo unspecified) | -16.5 |
| COc1ccc2cc(CN(C)CCN3CCCCC3=O)c(=O)[nH]c2c1 | 0.363 |
| CCC(C)NC(=O)c1coc(COc2cccc(F)c2)n1 (stereo unspecified) | -146 |
| NS(=O)(=O)c1ccc(F)c(C(=O)NCCSc2ccccn2)c1 | -9.11 |
| COCc1noc(Cn2ccc3ccccc3c2=O)n1 | 0.761 |
| Cc1ccc(Oc2ncccc2CNC2CCOCC2)cn1 | -3.73 |
| COc1cccc(CN2C[C@H]3CC[C@H]2C3)c1OCCN1CCOCC1 | 0.101 |

| SMILES | cytotoxicity at 10 µM [%] |
| --- | --- |
| CC(=O)Nc1ccsc1C(=O)Nc1cnc2n1CCCC2 | -4.58 |
| CCN1CCN(C[C@@H]2CN(c3ncccc3C(F)(F)F)C[C@@H]2CO)CC1 | -4.47 |
| Cc1ccc2nc(C(=O)N3CCNC(=O)C3c3cccc(F)c3)cn2c1 (stereo unspecified) | -5.66 |
| Cc1cc(C)c2c(N3CCN(C(=O)N4CCOCC4)CC3)ncnc2n1 | -8.29 |
| O=C(NCc1ccc(F)cc1F)C(c1cccnc1)N1CCOCC1 (stereo unspecified) | -4.89 |
| CC(C)c1cc(-c2cnn(C)c2C2CC2)c(C#N)c(N)n1 | 28.5 |
| Cc1cccc(CN2CCCC(O)(CNCc3cccc(F)c3)C2=O)c1 (stereo unspecified) | -12.1 |
| COCC1CCCCN1C(=O)c1cc(Cn2ccc3ccccc32)[nH]n1 (stereo unspecified) | -3.54 |
| CCc1ncc(C(=O)N2CCN(C(=O)COc3ccccc3)CC2)cn1 | -12.8 |
| Cc1cccc2[nH]c(C3CCN(C(=O)c4c[nH]c(=O)[nH]c4=O)CC3)nc12 | 8.59 |
| CS(=O)(=O)N1CCC(Oc2ccc(C(=O)NC3CCCC3)cc2Cl)CC1 | -1.02 |
| CCCn1cc(C(=O)NCCc2ccc3c(c2)OCO3)c(C)n1 | 96.3 |
| CC(=O)N1C[C@H](NS(=O)(=O)c2cccc(Cl)c2)[C@@H](C(C)C)C1 | 7.82 |
| CCN1CCN(C(=O)c2cccc(CN3CCOCC3)c2)CC1 | 7.12 |
| Cn1ccnc1C(=O)N1CCCC1c1ccc(C(=O)N2CCOCC2)s1 (stereo unspecified) | -155 |
| N#Cc1c(C2CC2)cc(-c2ccc(O)cc2)nc1N | -4.72 |
| CCc1nc(C)c([C@H]2CN(C)C[C@@H]2C(=O)Nc2ccc(OC)cc2)[nH]1 | -6.66 |
| CCc1nc(C2CCCN2CC(=O)Nc2cc(C)no2)no1 (stereo unspecified) | -1.68 |
| CCN1N=C(C(=O)N2CCCC(c3nc(C)c(C)s3)C2)CCC1=O (stereo unspecified) | 1.84 |
| Cn1ccnc1COc1ccc(CN2CCC(C(N)=O)CC2)cc1 | -4.47 |
| Cc1nc(C)n(CC2CN(c3ncccc3C#N)CCO2)n1 (stereo unspecified) | -10.1 |
| CC(=O)NCCNC(=O)c1sc(-c2ccc(Cl)cc2)nc1C | -7.6 |
| Cc1ccc(N2CCCN(C(=O)CCC3CCCO3)CC2)nn1 (stereo unspecified) | -16.3 |

| SMILES | cytotoxicity at 10 µM [%] |
| --- | --- |
| Cc1nc(C)n(CC2CCCN(Cc3cccnc3)C2)n1 (stereo unspecified) | -18.7 |
| c1cc(-c2noc(CN3CCn4c(nnc4C4CC4)C3)n2)cs1 | -7.07 |
| COc1ccc(NC(=O)NCc2ccnc(N(C)C)c2)cn1 | -8.6 |
| Cc1cccc(CNC(=O)N(CCCO)C2CCc3ccccc32)n1 (stereo unspecified) | -10.5 |
| CCOCC(O)CN1CCN(C(=O)C2CCC2)CC1 (stereo unspecified) | -11.8 |
| O=C(Cc1c[nH]c2ccccc12)N1CCC(Nc2ccccc2)CC1 | -12.9 |
| CCc1nc(CN2CCOC(Cn3nc(C)nc3C)C2)no1 (stereo unspecified) | -5.38 |
| O=C(c1cnccn1)N1CCCC2(CCN(Cc3ccsc3)C2)C1 (stereo unspecified) | -2.27 |
| O=C(Nc1cnccn1)[C@H]1COC[C@H]2CN(C3CCCC3)C[C@H]21 | -20.4 |
| Cc1nc(CN2CCOCC23CCN(c2ccc(C#N)cc2)CC3)cs1 | -13.8 |
| CN1CCOCC12CCN(c1ccc(C#N)cc1)CC2 | -4.23 |
| COCCN1CCc2ccc(=O)n(Cc3csc(C)n3)c2CC1 | 4.68 |
| Cc1csc(CCNCc2cnc3c(c2)c(C)nn3C)n1 | 5.76 |
| CC(C)N(C)Cc1cn2c(n1)CN(Cc1ccsc1)CC2 | -16.1 |
| CN(C)C(=O)NCc1cc2n(n1)CCCN(CC1[C@H]3CNC[C@@H]13)C2 (stereo partly specified) | -5.77 |
| COC(=O)N1C[C@@H]2CC[C@H]1CN(Cc1cscn1)C2 | -9.25 |
| COc1ccc(OC)c(C2c3c(n[nH]c3C)N=C3COC(=O)C32)c1 (stereo unspecified) | -11.3 |
| C=c1occc1=C1NN=C2SC(C#N)C(N)=NN21 (stereo unspecified) | 0.331 |
| Cc1oc(C(C)C)cc1C(=O)N1C[C@@H]2CC[C@H]1CN(C(=O)N(C)C)C2 | -119 |
